Legend:
Assay type in all cases: cell-based
HeLa = assay: Cytotoxicity against human HeLa cells at 1 to 10 uM after 24 hrs by MTS assay
In short: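 HeLa cells at ~80% confluence, uninfected, exposed to 1–100 μM PPMO or water (mock) in serum-free DMEM-F-12 (1:1) for 24 h. MTS reagent was added for 4 h and absorbance read at 492 nm. Viability was expressed as percent of water-treated cells (set to 100%), averaged over 12 wells.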

SK-N-MC = assay: Cytotoxicity against human SK-N-MC cell at 10 uM after 24 hrs by MTS assay
Vero = assay: Cytotoxicity against African green monkey Vero cells at 10 uM after 24 hrs by MTS assay; details: chlorocebus sabaeus

Measured: Activity

Cc1cn([C@H]2CN(P(=O)(OC[C@@H]3CN(P(=O)(OC[C@@H]4CN(P(=O)(OC[C@@H]5CN(P(=O)(OC[C@@H]6CN(P(=O)(OC[C@@H]7CNC[C@H](n8cnc9c(=O)[nH]c(N)nc98)O7)N(C)C)C[C@H](n7ccc(N)nc7=O)O6)N(C)C)C[C@H](n6cnc7c(N)ncnc76)O5)N(C)C)C[C@H](n5cnc6c(N)ncnc65)O4)N(C)C)C[C@H](n4ccc(N)nc4=O)O3)N(C)C)C[C@@H](COP(=O)(N(C)C)N3C[C@@H](COP(=O)(N(C)C)N4C[C@@H](COP(=O)(N(C)C)N5C[C@@H](COP(=O)(N(C)C)N6C[C@@H](COP(=O)(N(C)C)N7C[C@@H](COP(=O)(N(C)C)N8C[C@@H](COP(=O)(N(C)C)N9C[C@@H](COP(=O)(N(C)C)N%10C[C@@H](COP(=O)(N(C)C)N%11C[C@@H](COP(=O)(N(C)C)N%12C[C@@H](COP(=O)(N(C)C)N%13C[C@@H](COP(=O)(N(C)C)N%14C[C@@H](COP(=O)(N(C)C)N%15C[C@@H](COP(=O)(N(C)C)N%16C[C@@H](COP(=O)(N(C)C)N%17C[C@@H](COP(=O)(N(C)C)N%18CCN(C(=O)[C@H](CS)NC(=O)[C@H](Cc%19ccccc%19)NC(=O)[C@H](Cc%19ccccc%19)NC(=O)[C@H](CCCNC(=N)N)NC(=O)[C@H](CCCNC(=N)N)NC(=O)[C@H](CCCNC(=N)N)NC(=O)[C@H](CCCNC(=N)N)NC(=O)[C@H](CCCNC(=N)N)NC(=O)[C@H](CCCNC(=N)N)NC(=O)[C@H](CCCNC(=N)N)NC(=O)[C@H](CCCNC(=N)N)NC(=O)[C@@H](N)CCCNC(=N)N)CC%18)O[C@@H](n%18cnc%19c(=O)[nH]c(N)nc%19%18)C%17)O[C@@H](n%17cc(C)c(=O)[nH]c%17=O)C%16)O[C@@H](n%16ccc(N)nc%16=O)C%15)O[C@@H](n%15cc(C)c(=O)[nH]c%15=O)C%14)O[C@@H](n%14cnc%15c(=O)[nH]c(N)nc%15%14)C%13)O[C@@H](n%13cc(C)c(=O)[nH]c%13=O)C%12)O[C@@H](n%12cc(C)c(=O)[nH]c%12=O)C%11)O[C@@H](n%11cc(C)c(=O)[nH]c%11=O)C%10)O[C@@H](n%10ccc(N)nc%10=O)C9)O[C@@H](n9cnc%10c(=O)[nH]c(N)nc%109)C8)O[C@@H](n8cc(C)c(=O)[nH]c8=O)C7)O[C@@H](n7cc(C)c(=O)[nH]c7=O)C6)O[C@@H](n6cc(C)c(=O)[nH]c6=O)C5)O[C@@H](n5cc(C)c(=O)[nH]c5=O)C4)O[C@@H](n4ccc(N)nc4=O)C3)O2)c(=O)[nH]c1=O (some centres undefined)
Non-toxic: all assays above

Cc1cn([C@H]2CN(P(=O)(OC[C@@H]3CN(P(=O)(OC[C@@H]4CN(P(=O)(OC[C@@H]5CN(P(=O)(OC[C@@H]6CN(P(=O)(OC[C@@H]7CN(P(=O)(OC[C@@H]8CN(P(=O)(OC[C@@H]9CNC[C@H](n%10cnc%11c(=O)[nH]c(N)nc%11%10)O9)N(C)C)C[C@H](n9cnc%10c(N)ncnc%109)O8)N(C)C)C[C@H](n8cnc9c(=O)[nH]c(N)nc98)O7)N(C)C)C[C@H](n7cnc8c(N)ncnc87)O6)N(C)C)C[C@H](n6ccc(N)nc6=O)O5)N(C)C)C[C@H](n5ccc(N)nc5=O)O4)N(C)C)C[C@H](n4cnc5c(N)ncnc54)O3)N(C)C)C[C@@H](COP(=O)(N(C)C)N3C[C@@H](COP(=O)(N(C)C)N4C[C@@H](COP(=O)(N(C)C)N5C[C@@H](COP(=O)(N(C)C)N6C[C@@H](COP(=O)(N(C)C)N7C[C@@H](COP(=O)(N(C)C)N8C[C@@H](COP(=O)(N(C)C)N9C[C@@H](COP(=O)(N(C)C)N%10C[C@@H](COP(=O)(N(C)C)N%11C[C@@H](COP(=O)(N(C)C)N%12C[C@@H](COP(=O)(N(C)C)N%13C[C@@H](COP(=O)(N(C)C)N%14C[C@@H](COP(=O)(N(C)C)N%15C[C@@H](COP(=O)(N(C)C)N%16CCN(C(=O)[C@H](CS)NC(=O)[C@H](Cc%17ccccc%17)NC(=O)[C@H](Cc%17ccccc%17)NC(=O)[C@H](CCCNC(=N)N)NC(=O)[C@H](CCCNC(=N)N)NC(=O)[C@H](CCCNC(=N)N)NC(=O)[C@H](CCCNC(=N)N)NC(=O)[C@H](CCCNC(=N)N)NC(=O)[C@H](CCCNC(=N)N)NC(=O)[C@H](CCCNC(=N)N)NC(=O)[C@H](CCCNC(=N)N)NC(=O)[C@@H](N)CCCNC(=N)N)CC%16)O[C@@H](n%16ccc(N)nc%16=O)C%15)O[C@@H](n%15cnc%16c(N)ncnc%16%15)C%14)O[C@@H](n%14cnc%15c(N)ncnc%15%14)C%13)O[C@@H](n%13cnc%14c(N)ncnc%14%13)C%12)O[C@@H](n%12cnc%13c(=O)[nH]c(N)nc%13%12)C%11)O[C@@H](n%11cnc%12c(=O)[nH]c(N)nc%12%11)C%10)O[C@@H](n%10cc(C)c(=O)[nH]c%10=O)C9)O[C@@H](n9cnc%10c(N)ncnc%109)C8)O[C@@H](n8ccc(N)nc8=O)C7)O[C@@H](n7cnc8c(N)ncnc87)C6)O[C@@H](n6cc(C)c(=O)[nH]c6=O)C5)O[C@@H](n5cnc6c(N)ncnc65)C4)O[C@@H](n4cnc5c(=O)[nH]c(N)nc54)C3)O2)c(=O)[nH]c1=O (some centres undefined)
Non-toxic: all assays above

Cc1cn([C@H]2CNC[C@@H](COP(=O)(N(C)C)N3C[C@@H](COP(=O)(N(C)C)N4C[C@@H](COP(=O)(N(C)C)N5C[C@@H](COP(=O)(N(C)C)N6C[C@@H](COP(=O)(N(C)C)N7C[C@@H](COP(=O)(N(C)C)N8C[C@@H](COP(=O)(N(C)C)N9C[C@@H](COP(=O)(N(C)C)N%10C[C@@H](COP(=O)(N(C)C)N%11C[C@@H](COP(=O)(N(C)C)N%12C[C@@H](COP(=O)(N(C)C)N%13C[C@@H](COP(=O)(N(C)C)N%14C[C@@H](COP(=O)(N(C)C)N%15C[C@@H](COP(=O)(N(C)C)N%16C[C@@H](COP(=O)(N(C)C)N%17C[C@@H](COP(=O)(N(C)C)N%18C[C@@H](COP(=O)(N(C)C)N%19C[C@@H](COP(=O)(N(C)C)N%20C[C@@H](COP(=O)(N(C)C)N%21C[C@@H](COP(=O)(N(C)C)N%22C[C@@H](COP(=O)(N(C)C)N%23CCN(C(=O)[C@H](CS)NC(=O)[C@H](Cc%24ccccc%24)NC(=O)[C@H](Cc%24ccccc%24)NC(=O)[C@H](CCCNC(=N)N)NC(=O)[C@H](CCCNC(=N)N)NC(=O)[C@H](CCCNC(=N)N)NC(=O)[C@H](CCCNC(=N)N)NC(=O)[C@H](CCCNC(=N)N)NC(=O)[C@H](CCCNC(=N)N)NC(=O)[C@H](CCCNC(=N)N)NC(=O)[C@H](CCCNC(=N)N)NC(=O)[C@@H](N)CCCNC(=N)N)CC%23)O[C@@H](n%23cnc%24c(=O)[nH]c(N)nc%24%23)C%22)O[C@@H](n%22cnc%23c(=O)[nH]c(N)nc%23%22)C%21)O[C@@H](n%21ccc(N)nc%21=O)C%20)O[C@@H](n%20cnc%21c(=O)[nH]c(N)nc%21%20)C%19)O[C@@H](n%19cc(C)c(=O)[nH]c%19=O)C%18)O[C@@H](n%18ccc(N)nc%18=O)C%17)O[C@@H](n%17cc(C)c(=O)[nH]c%17=O)C%16)O[C@@H](n%16cc(C)c(=O)[nH]c%16=O)C%15)O[C@@H](n%15ccc(N)nc%15=O)C%14)O[C@@H](n%14ccc(N)nc%14=O)C%13)O[C@@H](n%13cnc%14c(N)ncnc%14%13)C%12)O[C@@H](n%12cc(C)c(=O)[nH]c%12=O)C%11)O[C@@H](n%11cnc%12c(=O)[nH]c(N)nc%12%11)C%10)O[C@@H](n%10cnc%11c(N)ncnc%11%10)C9)O[C@@H](n9cc(C)c(=O)[nH]c9=O)C8)O[C@@H](n8ccc(N)nc8=O)C7)O[C@@H](n7cnc8c(N)ncnc87)C6)O[C@@H](n6ccc(N)nc6=O)C5)O[C@@H](n5cnc6c(N)ncnc65)C4)O[C@@H](n4cnc5c(=O)[nH]c(N)nc54)C3)O2)c(=O)[nH]c1=O (some centres undefined)
Non-toxic: all assays above
